Data taken from ChEMBL document CHEMBL4316645, “Phenolic C-Glycosides and Aglycones from Marine-Derived Aspergillus sp. and Their Anti-Inflammatory Activities” (J Nat Prod, 2019).
Activity calls are given as the source filed them. No cut-off for these calls is given here.

What was measured:
[1] = test system: RAW264.7; test: Inhibition of LPS-induced nitric oxide production in mouse RAW264.7 cells preincubated for 2 hrs followed by LPS-stimulation and measured after 12 hrs by Griess assay; type: functional, cell-based
Outline: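 RAW264.7 cells seeded at 2 × 10^5 cells/well and preincubated 24 h, then treated 2 h with test compounds from 40 to 0.5 μM, then stimulated with LPS (1 μg/mL) for 12 h. Supernatant spun at 16 000 rpm for 20 min, mixed with Griess reagent (0.1% naphthyl ethylenediamine dihydrochloride, 1% sulfanilamide, 2% phosphoric acid) for 10 min at rt, read at 540 nm. Means of three independent experiments.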

[2] = test system: RAW264.7; test: Antiinflammatory activity in mouse RAW264.7 cells assessed as inhibition of LPS-induced COX2 expression at 5 to 10 uM preincubated for 2 hrs followed by LPS-stimulation and measured after 12 hrs by Western blot analysis; type: functional, cell-based
Outline: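 After 2 h compound pretreatment and 12 h LPS (1 μg/mL), cells were lysed in 20 mM Tris HCl pH 7.4 with protease inhibitors, and protein was quantified. Lysates were run on SDS-PAGE, transferred to PVDF, and blocked in PBS/0.1% Tween 20/5% skim milk for 1 h at rt. Blots were probed overnight at 4 °C for COX-2 and β-actin, developed by chemiluminescence, and bands quantified by densitometry. Mean ± SD, n = 3.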

[3] = test system: RAW264.7; test: Antiinflammatory activity in mouse RAW264.7 cells assessed as inhibition of LPS-induced IL-1beta production preincubated for 2 hrs followed by LPS-stimulation and measured after 12 hrs by ELISA; type: functional, cell-based
Outline: (§1)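 Cells seeded at 2 × 10^5 cells/well and preincubated 24 h. They were pretreated 2 h with compound, then given LPS (1 μg/mL) for 12 h. IL-1β and IL-6 in the culture medium were measured by ELISA. Data are mean ± SD (n = 3), analysed by one-way ANOVA with Tukey's test against the LPS-only group.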

[4] = test system: RAW264.7; test: Antiinflammatory activity in mouse RAW264.7 cells assessed as inhibition of LPS-induced IL-6 production preincubated for 2 hrs followed by LPS-stimulation and measured after 12 hrs by ELISA; type: functional, cell-based; outline: as §1
[5] = target: Transcription factor p65 (Mus musculus) (UniProt Q04207); test: Inhibition of NFkappaB p65 nuclear translocation in LPS-stimulated mouse RAW264.7 cells at 5 to 10 uM preincubated for 2 hrs followed by LPS-stimulation and measured after 12 hrs by DAPI staining based fluorescence microscopic analysis; type: cell-based
Outline: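 Cells were fixed in 4% paraformaldehyde for 20 min and permeabilized with 0.2% Triton X-100 for 30 min. After 5% BSA block for 1 h, they were given anti-p65 primary overnight at 4 °C, then Alexa Fluor 594 secondary (1:500) for 1 h at rt. DAPI (5 μg/mL) was applied 30 min at 37 °C. Imaging used fluorescence microscopy, ex/em 590/617 nm for p65 and 360/450 nm for DAPI.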

Chain of Transcription factor p65 (Mus musculus) (Q04207 whole entry): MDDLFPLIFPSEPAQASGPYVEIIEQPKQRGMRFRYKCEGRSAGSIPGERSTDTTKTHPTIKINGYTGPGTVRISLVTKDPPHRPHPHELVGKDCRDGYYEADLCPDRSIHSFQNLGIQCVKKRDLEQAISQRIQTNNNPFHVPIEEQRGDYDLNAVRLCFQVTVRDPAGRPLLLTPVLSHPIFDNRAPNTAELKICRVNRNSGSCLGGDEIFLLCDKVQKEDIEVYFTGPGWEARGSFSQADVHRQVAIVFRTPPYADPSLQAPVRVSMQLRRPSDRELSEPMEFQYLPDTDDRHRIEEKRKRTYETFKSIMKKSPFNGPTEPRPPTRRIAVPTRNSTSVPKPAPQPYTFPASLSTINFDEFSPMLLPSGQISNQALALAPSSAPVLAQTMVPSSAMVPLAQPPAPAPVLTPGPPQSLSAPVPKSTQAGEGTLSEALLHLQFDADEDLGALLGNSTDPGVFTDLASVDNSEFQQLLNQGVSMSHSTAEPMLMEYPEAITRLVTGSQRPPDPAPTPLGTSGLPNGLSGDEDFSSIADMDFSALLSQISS

| IC50 [1] [µM] | SMILES | further results |
| --- | --- | --- |
| 9.9 | CCC/C=C/C=C/CCc1cc(O)cc(O)c1C(=O)O |  |
| 17 | CCC/C=C/C=C/C1Cc2cc(O)cc(O)c2C(=O)O1 (configuration not stated) |  |
| 19 | CC/C=C/C=C/CCc1cc(O)c([C@@H]2O[C@H](CO)[C@@H](O)[C@H](O)[C@H]2O)c(O)c1C(=O)OC |  |
| > 40 | CCC/C=C/C=C/CCc1cc(O)c([C@@H]2O[C@H](CO)[C@@H](O)[C@H](O)[C@H]2O)c(O)c1C(=O)OC |  |
| 28 | CCC/C=C/C=C\CCc1cc(O)cc(O)c1 |  |
| 15 | CCC/C=C/C=C/CCc1cc(O)c([C@@H]2O[C@H](CO)[C@@H](O)[C@H](O)[C@H]2O)c(O)c1C(=O)OCC |  |
| > 40 | C/C=C/C=C/CCc1cc(O)c([C@@H]2O[C@H](CO)[C@@H](O)[C@H](O)[C@H]2O)c(O)c1C(=O)OC |  |
| 30 | CCC/C=C\C=C\CCc1cc(O)c([C@@H]2O[C@H](CO)[C@@H](O)[C@H](O)[C@H]2O)c(O)c1 |  |
| > 40 | CCC/C=C/C=C\CCc1cc(O)c([C@@H]2O[C@H](CO)[C@@H](O)[C@H](O)[C@H]2O)c(O)c1C(=O)OC |  |
| > 40 | CCC/C=C/C=C\CCc1cc(O)c([C@@H]2O[C@H](CO)[C@@H](O)[C@H](O)[C@H]2O)c(O)c1 |  |
| 14 | CCC/C=C\C=C\CCc1cc(O)c([C@@H]2O[C@H](CO)[C@@H](O)[C@H](O)[C@H]2O)c(O)c1C(=O)OC |  |
| > 40 | CCC/C=C/C=C/CCc1cc(O)c([C@@H]2O[C@H](CO)[C@@H](O)[C@H](O)[C@H]2O)c(O)c1 |  |
| 6 | CCC/C=C/C=C/CCc1cc(O)cc(O)c1 | inhibition [2]: Active; inhibition [3]: Dose-dependent effect; inhibition [4]: Dose-dependent effect; inhibition [5]: Active |
